≈ marks a conversion by molar mass, not a printed value. Calls of active or inactive are those of the source. The calls are words filed in the database; no cut-off is given here.
Test system: Mycobacterium tuberculosis
Test: Antimycobacterial activity against Mycobacterium tuberculosis at 128 uM
Format: functional, organism-based
Details: not given

Which Activity does the source give for CCC[C@@H](OC(C)=O)C1=C(Br)/C(=C/Br)OC1=O here?
The Activity was “inactive”.

Which Activity does the source give for CCC[C@@H](OC(C)=O)C1=C(Br)[C@@](CI)(OC)OC1=O here?
Its Activity is “inactive”.

Test system: Penicillium oxalicum
Test: Antimicrobial activity against Penicillium oxalicum at 5 ug
Format: functional
Details: not given
How it was run: (§1)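 Direct bioautography: each compound is spotted onto TLC plates and the solvent evaporated. The test organism is then grown directly on the plate. Growth inhibition is scored at the spot as active (+) or very active (++). Where a number is given, it is the radius in mm of the inhibition zone around the spot.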

With CCC[C@@H](OC(C)=O)C1=C(Br)[C@@](CI)(OC)OC1=O as the compound, how does the Activity read?
The Activity was “inactive”.

Same assay, conditions: read-out: IZ

Which zone of inhibition at 5 µg/disc does the source give for CCC[C@@H](OC(C)=O)C1=C(Br)/C(=C/Br)OC1=O here?
The zone of inhibition at 5 µg/disc was 15 mm.

Test system: Penicillium oxalicum
Test: Antimicrobial activity against Penicillium oxalicum at 10 ug
Format: functional
Details: not given
How it was run: as §1

With CCC[C@@H](OC(C)=O)C1=C(Br)[C@@](CI)(OC)OC1=O as the compound, how does the Activity read?
The Activity was “inactive”.

Same assay, conditions: read-out: IZ

Which zone of inhibition at 10 µg/disc does the source give for CCC[C@@H](OC(C)=O)C1=C(Br)/C(=C/Br)OC1=O here?
The zone of inhibition at 10 µg/disc was 16 mm.

Target: Human immunodeficiency virus type 1 reverse transcriptase (Human immunodeficiency virus 1) (UniProt Q72547)
Test: Inhibition of HIV1 RT at 200 uM
Details: not given
How it was run: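 HIV-1 reverse transcriptase inhibition was measured in an ELISA-based system.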

Which Activity does the source give for CCC[C@@H](OC(C)=O)C1=C(Br)/C(=C/Br)OC1=O here?
Its Activity is “inactive”.

With CCC[C@@H](OC(C)=O)C1=C(Br)[C@@](CI)(OC)OC1=O as the compound, how does the Activity read?
The Activity was “inactive”.

Test system: Plasmodium falciparum
Test: Antimalarial activity against chloroquine-sensitive Plasmodium falciparum D6 at 10 ug/ml
Format: functional
Details: not given

Which Activity does the source give for CCC[C@@H](OC(C)=O)C1=C(Br)/C(=C/Br)OC1=O here?
The Activity was over 50%.

Which Activity does the source give for CCC[C@@H](OC(C)=O)C1=C(Br)[C@@](CI)(OC)OC1=O here?
The Activity was over 50%.

Test system: Monocyte
Test: Inhibition of IL1 biosynthesis in human monocytes
Format: functional, cell-based
Details: not given

For CCC[C@@H](OC(C)=O)C1=C(Br)/C(=C/Br)OC1=O, which IC50 is on record?
Its IC50 is 3 µM.

Test system: Micrococcus luteus
Test: Antimicrobial activity against Micrococcus luteus at 0.1 ug
Format: functional, organism-based
Details: not given
How it was run: as §1

For CCC[C@@H](OC(C)=O)C1=C(Br)/C(=C/Br)OC1=O, which Activity is on record?
The Activity was “inactive”.

For CCC[C@@H](OC(C)=O)C1=C(Br)[C@@](CI)(OC)OC1=O, which Activity is on record?
Its Activity is “inactive”.

Test system: KB
Test: Cytotoxicity against human KB cells
Format: functional
Details: read-out: ED50 (the source's name)

For CCC[C@@H](OC(C)=O)C1=C(Br)/C(=C/Br)OC1=O, which EC50 is on record?
The EC50 was 0.8 mg/L (≈ 2.17 µM).

For CCC[C@@H](OC(C)=O)C1=C(Br)[C@@](CI)(OC)OC1=O, which EC50 is on record?
Its EC50 is 2.4 mg/L (≈ 5.37 µM).

Test system: Escherichia coli
Test: Antimicrobial activity against Escherichia coli at 1 ug
Format: functional, organism-based
Details: not given
How it was run: as §1

Which Activity does the source give for CCC[C@@H](OC(C)=O)C1=C(Br)/C(=C/Br)OC1=O here?
The Activity was “inactive”.

For CCC[C@@H](OC(C)=O)C1=C(Br)[C@@](CI)(OC)OC1=O, which Activity is on record?
Its Activity is “inactive”.

Test system: ZR-75-1
Test: Cytotoxicity against human ZR-75-1 cells
Format: functional
Details: read-out: ED50 (the source's name)

With CCC[C@@H](OC(C)=O)C1=C(Br)/C(=C/Br)OC1=O as the compound, how does the EC50 read?
The EC50 was 1.6 mg/L (≈ 4.35 µM).

With CCC[C@@H](OC(C)=O)C1=C(Br)[C@@](CI)(OC)OC1=O as the compound, how does the EC50 read?
Its EC50 is 7.9 mg/L (≈ 17.7 µM).

Test system: KB
Test: Cytotoxicity against vinblastine-sensitive human KB cells
Format: functional
Details: read-out: ED50 (the source's name)

Which EC50 does the source give for CCC[C@@H](OC(C)=O)C1=C(Br)/C(=C/Br)OC1=O here?
Its EC50 is 2.1 mg/L (≈ 5.71 µM).

For CCC[C@@H](OC(C)=O)C1=C(Br)[C@@](CI)(OC)OC1=O, which EC50 is on record?
Its EC50 is 4.1 mg/L (≈ 9.17 µM).

Test system: Monocyte
Test: Inhibition of LPS-stimulated IL1 production in human monocytes
Format: functional, cell-based
Details: not given

Which IC50 does the source give for CCC[C@@H](OC(C)=O)C1=C(Br)/C(=C/Br)OC1=O here?
Its IC50 is 1.3 µM.

Test system: Escherichia coli
Test: Antimicrobial activity against Escherichia coli at 10 ug
Format: functional, organism-based
Details: not given
How it was run: as §1

With CCC[C@@H](OC(C)=O)C1=C(Br)/C(=C/Br)OC1=O as the compound, how does the Activity read?
Its Activity is “Active”.

For CCC[C@@H](OC(C)=O)C1=C(Br)[C@@](CI)(OC)OC1=O, which Activity is on record?
The Activity was “inactive”.

Test system: not listed separately
Test: Inhibition of PKC
Details: not given

Which IC50 does the source give for CCC[C@@H](OC(C)=O)C1=C(Br)/C(=C/Br)OC1=O here?
Its IC50 is 67 µM.

Test system: Micrococcus luteus
Test: Antimicrobial activity against Micrococcus luteus at 1 ug
Format: functional, organism-based
Details: not given
How it was run: as §1

With CCC[C@@H](OC(C)=O)C1=C(Br)/C(=C/Br)OC1=O as the compound, how does the Activity read?
Its Activity is “Active”.

For CCC[C@@H](OC(C)=O)C1=C(Br)[C@@](CI)(OC)OC1=O, which Activity is on record?
The Activity was “inactive”.

Test system: Lu1
Test: Cytotoxicity against human Lu1 cells
Format: functional
Details: read-out: ED50 (the source's name)

For CCC[C@@H](OC(C)=O)C1=C(Br)/C(=C/Br)OC1=O, which EC50 is on record?
Its EC50 is 1.7 mg/L (≈ 4.62 µM).

Which EC50 does the source give for CCC[C@@H](OC(C)=O)C1=C(Br)[C@@](CI)(OC)OC1=O here?
Its EC50 is over 20 mg/L.

Test system: Penicillium oxalicum
Test: Antimicrobial activity against Penicillium oxalicum at 0.1 ug
Format: functional
Details: not given
How it was run: as §1

For CCC[C@@H](OC(C)=O)C1=C(Br)[C@@](CI)(OC)OC1=O, which Activity is on record?
The Activity was “inactive”.

Same assay, conditions: read-out: IZ

With CCC[C@@H](OC(C)=O)C1=C(Br)/C(=C/Br)OC1=O as the compound, how does the zone of inhibition at 0.1 µg/disc read?
Its zone of inhibition at 0.1 µg/disc is 7 mm.

Test system: Bacillus subtilis
Test: Antimicrobial activity against Bacillus subtilis at 0.1 ug
Format: functional, organism-based
Details: not given
How it was run: as §1

Which Activity does the source give for CCC[C@@H](OC(C)=O)C1=C(Br)[C@@](CI)(OC)OC1=O here?
Its Activity is “inactive”.

Test system: Mycobacterium avium
Test: Antimycobacterial activity against Mycobacterium avium at 128 uM
Format: functional, organism-based
Details: not given

For CCC[C@@H](OC(C)=O)C1=C(Br)/C(=C/Br)OC1=O, which IC50 is on record?
The IC50 was 350 µM.

For CCC[C@@H](OC(C)=O)C1=C(Br)[C@@](CI)(OC)OC1=O, which IC50 is on record?
The IC50 was 350 µM.

Test system: Penicillium oxalicum
Test: Antimicrobial activity against Penicillium oxalicum at 0.01 ug
Format: functional
Details: not given
How it was run: as §1

For CCC[C@@H](OC(C)=O)C1=C(Br)/C(=C/Br)OC1=O, which Activity is on record?
The Activity was “inactive”.

Test system: Micrococcus luteus
Test: Antimicrobial activity against Micrococcus luteus at 5 ug
Format: functional, organism-based
Details: not given
How it was run: as §1

For CCC[C@@H](OC(C)=O)C1=C(Br)/C(=C/Br)OC1=O, which Activity is on record?
Its Activity is “Active”.

Which Activity does the source give for CCC[C@@H](OC(C)=O)C1=C(Br)[C@@](CI)(OC)OC1=O here?
Its Activity is “Active”.

Test system: LNCaP
Test: Cytotoxicity against human LNCAP cells
Format: functional
Details: read-out: ED50 (the source's name)

Which EC50 does the source give for CCC[C@@H](OC(C)=O)C1=C(Br)/C(=C/Br)OC1=O here?
The EC50 was 0.5 mg/L (≈ 1.36 µM).

For CCC[C@@H](OC(C)=O)C1=C(Br)[C@@](CI)(OC)OC1=O, which EC50 is on record?
The EC50 was 12.9 mg/L (≈ 28.9 µM).

Test system: KB
Test: Cytotoxicity against vinblastine-resistant human KB cells
Format: functional
Details: read-out: ED50 (the source's name)
How it was run: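 The vinblastine-resistant KB-V1 line was tested both with and without added vinblastine in the cultured tumour-cell cytotoxicity panel. Results are reported as ED50.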

For CCC[C@@H](OC(C)=O)C1=C(Br)/C(=C/Br)OC1=O, which EC50 is on record?
Its EC50 is 1 mg/L (≈ 2.72 µM).

Which EC50 does the source give for CCC[C@@H](OC(C)=O)C1=C(Br)[C@@](CI)(OC)OC1=O here?
Its EC50 is 7.1 mg/L (≈ 15.9 µM).

Test system: Micrococcus luteus
Test: Antimicrobial activity against Micrococcus luteus at 10 ug
Format: functional, organism-based
Details: not given
How it was run: as §1

Which Activity does the source give for CCC[C@@H](OC(C)=O)C1=C(Br)/C(=C/Br)OC1=O here?
Its Activity is “Active”.

With CCC[C@@H](OC(C)=O)C1=C(Br)[C@@](CI)(OC)OC1=O as the compound, how does the Activity read?
Its Activity is “Active”.

Test system: Penicillium oxalicum
Test: Antimicrobial activity against Penicillium oxalicum at 1 ug
Format: functional
Details: not given
How it was run: as §1

With CCC[C@@H](OC(C)=O)C1=C(Br)[C@@](CI)(OC)OC1=O as the compound, how does the Activity read?
Its Activity is “inactive”.

Same assay, conditions: read-out: IZ

With CCC[C@@H](OC(C)=O)C1=C(Br)/C(=C/Br)OC1=O as the compound, how does the zone of inhibition at 1 µg/disc read?
Its zone of inhibition at 1 µg/disc is 11 mm.

Test system: Bacillus subtilis
Test: Antimicrobial activity against Bacillus subtilis at 5 ug
Format: functional, organism-based
Details: not given
How it was run: as §1

With CCC[C@@H](OC(C)=O)C1=C(Br)/C(=C/Br)OC1=O as the compound, how does the Activity read?
Its Activity is “Active”.

For CCC[C@@H](OC(C)=O)C1=C(Br)[C@@](CI)(OC)OC1=O, which Activity is on record?
The Activity was “inactive”.

Test system: Bacillus subtilis
Test: Antimicrobial activity against Bacillus subtilis at 1 ug
Format: functional, organism-based
Details: not given
How it was run: as §1

Which Activity does the source give for CCC[C@@H](OC(C)=O)C1=C(Br)/C(=C/Br)OC1=O here?
Its Activity is “Active”.

For CCC[C@@H](OC(C)=O)C1=C(Br)[C@@](CI)(OC)OC1=O, which Activity is on record?
The Activity was “inactive”.

Test system: Escherichia coli
Test: Antimicrobial activity against Escherichia coli at 0.1 ug
Format: functional, organism-based
Details: not given
How it was run: as §1

With CCC[C@@H](OC(C)=O)C1=C(Br)/C(=C/Br)OC1=O as the compound, how does the Activity read?
Its Activity is “inactive”.

With CCC[C@@H](OC(C)=O)C1=C(Br)[C@@](CI)(OC)OC1=O as the compound, how does the Activity read?
The Activity was “inactive”.

Test system: Bacillus subtilis
Test: Antimicrobial activity against Bacillus subtilis at 10 ug
Format: functional, organism-based
Details: not given
How it was run: as §1

Which Activity does the source give for CCC[C@@H](OC(C)=O)C1=C(Br)/C(=C/Br)OC1=O here?
Its Activity is “Active”.

For CCC[C@@H](OC(C)=O)C1=C(Br)[C@@](CI)(OC)OC1=O, which Activity is on record?
The Activity was “inactive”.

Test system: Escherichia coli
Test: Antimicrobial activity against Escherichia coli at 5 ug
Format: functional, organism-based
Details: not given
How it was run: as §1

For CCC[C@@H](OC(C)=O)C1=C(Br)/C(=C/Br)OC1=O, which Activity is on record?
Its Activity is “inactive”.

With CCC[C@@H](OC(C)=O)C1=C(Br)[C@@](CI)(OC)OC1=O as the compound, how does the Activity read?
Its Activity is “inactive”.

From ChEMBL document CHEMBL1158040, “Biological activities and 3D QSAR studies of a series of Delisea pulchra (cf. fimbriata) derived natural products” (J Nat Prod, 2006)
